# Screening data: PubChem BioAssay, several laboratories
# Beta2AR agonist: activates human beta-2 adrenergic receptor causing internalization | P07550 | Am2.2-beta2AR cells, FAP receptor internalization, flow cytometry | response, % (no concentration beside the values) | 340,000 tested, 0.43% active;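 active means response above a set limit, near 3 SD of response in nonfluorescent compounds, cut at about 42% in these data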
# Dynein cargo inh: blocks dynein driven cargo transport along microtubules; 220,000 tested, 0.47% active; 3617.4 mouse cells, GR-EGFP nuclear translocation imaging; test concentration mostly 20 µM; stimulated with dexamethasone, 1 µM; active compounds read low; z-score, hits read low;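 active means plate z-score of nuclear minus cytoplasmic receptor signal below a set negative limit, without overly bright fluorescence or cell loss, cut at about -3.5 in these data, passing the limit was not always enough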;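 further: z-score of nuclear minus cytoplasmic ring GR-EGFP intensity difference per well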
#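 medium = tetracycline-free induction medium containing charcoal-stripped FBS | also added = 1.0 µM final dexamethasone stimulus | schedule = 48 h induction, 1 h compound, 30 min dex at 37 °C | technique = fixed, Hoechst-stained cells imaged at 10x for EGFP | measure = GR-EGFP nuclear translocation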
# Mdm2 MdmX PPI: human Mdm2/MdmX binding inhibition; O15151+Q00987; SaOS-2 split-luciferase Mdm2/MdmX complementation, luminescence; inhibition, % at 8 µM; 330,000 tested, 3% active; AID 485346;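 active means inhibition of at least 50% at 8 µM in the primary screen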
# Target sequence (O15151 whole entry, looked up): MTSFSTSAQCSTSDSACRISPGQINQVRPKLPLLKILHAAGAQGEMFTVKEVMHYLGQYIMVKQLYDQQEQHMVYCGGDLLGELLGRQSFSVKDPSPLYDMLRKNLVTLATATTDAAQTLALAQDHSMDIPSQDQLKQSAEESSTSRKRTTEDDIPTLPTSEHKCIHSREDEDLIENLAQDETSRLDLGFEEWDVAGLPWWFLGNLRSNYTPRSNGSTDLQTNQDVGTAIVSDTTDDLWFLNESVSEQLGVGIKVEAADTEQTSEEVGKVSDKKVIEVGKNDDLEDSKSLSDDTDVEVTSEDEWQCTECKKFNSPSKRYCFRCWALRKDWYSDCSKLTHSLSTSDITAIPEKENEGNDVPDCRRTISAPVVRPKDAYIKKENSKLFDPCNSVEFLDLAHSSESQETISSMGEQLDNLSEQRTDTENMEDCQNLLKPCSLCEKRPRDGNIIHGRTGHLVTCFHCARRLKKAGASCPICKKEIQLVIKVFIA
# Target sequence (Q00987 whole entry, looked up): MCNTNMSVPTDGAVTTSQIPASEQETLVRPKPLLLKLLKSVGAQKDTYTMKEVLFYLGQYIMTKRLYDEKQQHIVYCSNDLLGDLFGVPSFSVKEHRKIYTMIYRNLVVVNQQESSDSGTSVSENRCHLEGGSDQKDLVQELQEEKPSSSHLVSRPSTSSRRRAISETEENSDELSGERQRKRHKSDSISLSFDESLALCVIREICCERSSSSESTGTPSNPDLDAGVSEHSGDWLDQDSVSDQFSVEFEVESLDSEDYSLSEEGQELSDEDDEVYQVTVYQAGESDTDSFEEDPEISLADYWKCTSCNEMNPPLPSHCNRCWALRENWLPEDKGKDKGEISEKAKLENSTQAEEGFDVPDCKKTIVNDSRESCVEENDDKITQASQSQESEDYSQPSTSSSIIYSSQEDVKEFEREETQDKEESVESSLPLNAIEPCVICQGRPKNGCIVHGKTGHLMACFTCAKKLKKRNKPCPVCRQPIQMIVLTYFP
# XBP1 UPR activ: activators of adaptive arm of unfolded protein response (XBP1) | CHO-XBP1 luciferase reporter, IRE1-XBP1 UPR activation, luminescence; percent of tunicamycin response, DMSO as zero | 330,000 tested, 0.33% active | activation, % at 20 µM;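 active means versus positive control, 20 µM dose yields 30% or more activation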;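 further: 100% = tunicamycin at 10 µg/mL and 0% = DMSO only wells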
#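 incubation = overnight seeding at 37 °C, 6 h compound treatment at 37 °C | assay system = CHO-XBP1 cells stably carrying IRE1-XBP1-driven luciferase reporter | input = 1000 cells per well | detection = luciferase luminescence | dosing = single point, 20 µM final compound, 1% DMSO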
# CHOP UPR activ: apoptotic UPR (CHOP) activation; CHO-CHOP luciferase reporter, luminescence; percent of tunicamycin response over DMSO baseline; activation, % at 10 µM; 330,000 tested, 0.34% active;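 active means at 10 µM dose, activation of 40% or more, normalized to positive control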;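 further: 100% = tunicamycin at 10 µg/mL and 0% = DMSO alone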
#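 Dosing – one dose, 10 µM in 0.5% DMSO · System – CHO-CHOP cells, stable luciferase reporter of PERK-eIF2a-CHOP signalling · Input – 500 cells/well · Control set – tunicamycin 10 µg/mL final as positive, DMSO-only wells as negative · Timing – 6 h compound treatment, 37 °C · Measure – % activation vs tunicamycin · Technique – luminescence read with Steady-Glo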
# Mdm2 ligase inh: Mdm2 E3 ligase (human) inhibition; Q00987; cell-based MDM2 ubiquitination luciferase reporter, 2 h; 0 = plate control, 100 = twice control, blank-subtracted; signal enhancement, % at 5 µM; 210,000 tested, 0.11% active; AID 1230;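 active means signal enhancement of 30% or more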;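 further: luminescence tracks abundance of the self-degrading MDM2-luciferase fusion protein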
#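 test system = mammalian cells stably expressing self-ubiquitinating, self-degrading MDM2 E3–luciferase fusion | quantity = 2000 cells/well | incubation = cell settling 4 h, compound treatment 2 h, both 37 °C | signal = luminescence with SteadyLite reagent, 15 min at room temperature | evaluation = % enhancement relative to plate controls after blank subtraction | benchmarks = plate controls and plate blanks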
# UPR XBP1 confirm: adaptive UPR (XBP1) activation, confirmed; 1,000 tested, 63% active; CHO-XBP1 IRE1-XBP1 luciferase reporter, luminescence; shares compounds with XBP1 UPR activ; activation, % at 20 µM;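 active means reporter signal at least 30% of the positive control's activation in two or more of four replicate wells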;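 further: plate controls were DMSO negative control for no effect and tunicamycin 10 µg/mL positive control for full effect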
# Mdm2-MdmX conf: human Mdm2/MdmX binding inhibition, confirmed; 10,000 tested, 55% active; inhibition, % at 8 µM; AID 489028; shares compounds with Mdm2 MdmX PPI; luminescent assay; in the data active means inhibition above about 40%
# Full FLuc ctr: full-length luciferase inhibition in Mdm2/MdmX counter-screen | AID 504607 | 6,200 tested, 77% active | inhibition, % at 8 µM | shares compounds with Mdm2 MdmX PPI | SaOS-2 full-length luciferase counterscreen, luminescence;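 active means mean inhibition at 8 µM reaching about 37%, which flags the compound as non-specific, limit read from the data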;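 further: p53-null SaOS-2 cells with luciferase driven by a doxycycline-inducible promoter; compound on cells about two nights before reading with doxycycline added after day one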
# * marks the source's active call; other numbers are inactive results; / = no result given. A selection: hits, their analogues and other compounds. The true share with any hit is near 3.7%.
SMILES,Beta2AR agonist,Dynein cargo inh,Mdm2 MdmX PPI,XBP1 UPR activ,CHOP UPR activ,Mdm2 ligase inh,UPR XBP1 confirm,Mdm2-MdmX conf,Full FLuc ctr
CCOCCCn1c(SC(C)C(=O)NCC2CCCO2)nc2sc(C)c(C)c2c1=O (stereo unspecified),-5,/,-13,0,-1,/,/,/,/
O=C(Cn1c(=O)oc2ccccc21)N1CCCC1,-6,/,-9,-4,0,/,/,/,/
COc1ccccc1C(=O)O/N=C(\N)c1ccccc1Cl,3,-0.58,21,0,2,5,/,/,/
Cc1ccc(Cl)cc1N1CCN(Cc2nc3c(c(=O)[nH]c(=O)n3C)n2CCc2ccccc2)CC1,6,-0.48,64*,46*,22,1,55*,14,/
CC(=O)Nc1c([N+](=O)[O-])cc2[nH]c(=O)[nH]c2c1[N+](=O)[O-],-11,-0.89,5,-2,1,4,/,/,/
O=c1cc(N2CCc3ccccc3C2)[nH]c(=O)n1Cc1ccc(F)cc1,-1,3.1,25,42*,-2,-15,0,/,/
COc1ccc(N2C(=O)N3[C@H](c4ccc(Br)cc4)[C@@H]4C(=O)N(C(C)(C)C)C(=O)[C@@H]4[C@]3(Cc3ccccc3)C2=O)cc1,-6,/,29,0,-1,/,/,/,/
CCCCNc1c(-c2ccc(-c3ccc(C(C)=O)cc3)c(OC)c2)nc2cc(C)ccn12,13,/,33,40*,9,/,38*,/,/
COc1ccc(CCNC(=O)c2cc3c(=O)n4ccccc4nc3n(Cc3ccco3)c2=N)cc1OC,32,/,62*,43*,7,/,-3,41*,26
CC(C)CCNc1nc(N)c([N+](=O)[O-])c(N2CCCCCC2)n1,1,/,3,9,1,/,/,/,/
C=CCn1c(=N)n(CC(=O)c2cccc([N+](=O)[O-])c2)c2ccccc21,-9,-0.24,20,0,0,-2,/,/,/
COc1ccc(S(=O)(=O)N2CCCCC2)cc1NS(=O)(=O)c1ccccc1,0,/,-2,0,0,/,/,/,/
COc1ccc(NC(=O)c2cc3c(=O)n(C)c4ccccc4c3n2C)cc1Cl,13,-0.73,62*,32*,2,0,72*,26,/
Clc1ccc2c(c1)C(N1CCNCC1)Cc1ccccc1S2 (stereo unspecified),26,-4.5,101*,63*,5,-8,72*,100*,39*
CSc1ncccc1C(=O)Nc1nnc(C2CC2)s1,-4,-0.064,6,1,1,-3,/,/,/
COc1cc(OC)c2ccc(=O)oc2c1C(CCN1CCCC(C)C1)c1ccc(N(C)C)cc1 (stereo unspecified),-5,-0.34,0,-1,4,-10,/,/,/
COc1ccc(N2CCN(Cc3nc(N)nc(Nc4ccc(C)c(Cl)c4)n3)CC2)cc1,-2,-0.21,44,33*,0,-5,62*,/,/
COc1ccc(N=N/C(=C\O)C(=O)c2cccs2)cc1,26,-0.052,43,0,3,-3,/,/,/
CC(=O)c1cccc(NC(=O)NC(C)c2ccc3c(c2)OCO3)c1 (stereo unspecified),6,/,7,-6,-1,/,/,/,/
FC(F)(F)c1cc(CCN2CCNC[C@@H]2Cc2ccccc2)cc(C(F)(F)F)c1,32,/,51*,37*,2,/,18,20,/
Cc1onc(-c2ccccc2)c1C(=O)NCCSCc1ccco1,-2,/,-3,1,3,/,/,/,/
COc1ccc(-c2sc3cc4c(cc3c2C#CC2(N)CCCCC2)OCO4)cc1,25,/,79*,34*,11,/,15,30,/
COc1cc(-c2noc(C)c2C#Cc2ccc(N)cc2)cc(OC)c1OC,17,/,89*,59*,3,/,24,70*,89*
COc1ccc(Cc2nc3ccc(C(=O)N(C)C(C)c4ccon4)cc3o2)cc1 (stereo unspecified),2,/,8,3,-1,/,/,/,/
COc1ccc([N+](=O)[O-])cc1COc1ccc2c(-c3ccccc3)cc(=O)oc2c1,2,-0.21,52*,48*,6,1,143*,-18,/
SMILES,Beta2AR agonist,Dynein cargo inh,Mdm2 MdmX PPI,XBP1 UPR activ,CHOP UPR activ,Mdm2 ligase inh,UPR XBP1 confirm,Mdm2-MdmX conf,Full FLuc ctr
COc1ccccc1-c1cn[nH]c1-c1ccc(OCc2ccc([N+](=O)[O-])cc2)cc1O,26,-0.15,33,42*,-1,/,19,/,/
COc1ccc(C(CNC(=O)c2oc3ccc(OC)cc3c2C)N2CCCC2)cc1 (stereo unspecified),6,/,-15,4,1,/,/,/,/
C/C(=N/Nc1cc(-c2ccccc2)nc(-c2ccccc2)n1)c1ccc(O)cc1,12,0.66,56*,68*,4,-11,57*,19,/
Cc1cc(SCC(=O)c2ccc(O)c(O)c2)n2nc(C)c(-c3ccccc3)c2n1,10,-0.95,52*,101*,29,-11,58*,57*,54*
COc1ccc(N2CC(C(=O)N/N=C/c3c[nH]c4ccccc34)CC2=O)cc1 (stereo unspecified),-13,0.93,-6,1,1,-25,/,/,/
COc1cccc(N2CCN(C(=O)c3ccc4ccccc4c3)CC2)c1,-3,/,20,1,0,/,/,/,/
COc1ccc(/C=N\NC(=O)c2ccc([N+](=O)[O-])cc2)cc1COc1c(F)c(F)cc(F)c1F,-4,/,15,0,0,/,/,/,/
O=C1C(Nc2ccccc2)=C(N2CCCCC2)C(=O)c2ccccc21,-1,-0.78,42,0,-2,-13,/,/,/
Cc1ccc(N/C=C/C(=O)c2cccs2)cc1C,6,-0.28,-42,-6,-2,-60,/,/,/
O=C(N/N=C/c1ccccc1Cl)c1[nH]c2ccc(Br)cc2c1-c1ccccc1,26,-0.31,89*,50*,0,-20,59*,75*,106*
COc1cc2c(cc1NC(=S)NC(=O)/C=C/c1ccco1)oc1ccccc12,-9,-0.14,50*,52*,11,-2,77*,8,/
CCCCNC(=O)c1ccc(Cn2c(=S)[nH]c3c([nH]c4ccc(OC)cc43)c2=O)cc1,-2,-0.63,89*,41*,2,2,64*,16,/
c1ccc(Oc2c3ccccc3nc3ccccc23)cc1,/,-0.49,73*,63*,6,/,67*,5,/
Cc1cc(Cl)ccc1NC(=O)CSc1n[nH]c(N)n1,0,/,-14,1,-2,/,/,/,/
COc1ccccc1-n1nnnc1SCC(=O)N(C)C1CCS(=O)(=O)C1 (stereo unspecified),-1,/,-14,0,3,/,/,/,/
